For data set [1], the system named is CHO-MG. Briefly: Induction of polyamine efflux in aminoguanidine pretreated CHO-MG cells assessed as reduction in cell viability measured after 72 hrs in presence of spermine by MTS assay. The format is ADME, cell-based, Cricetulus griseus. The following applies: chinese hamster. (In general: Tetrazolium assays rely on reduction of a dye to a coloured formazan, in cell work by metabolically active cells.)

Data set [2] deals with L3.6pl. The experiment in a line: Potentiation of 2 uM N-(anthracenylmethyl) homospermidine-induced toxicity in human L3.6PL cells assessed as increase in Ant-44-induced reduction in cell growth measured after 72 hrs in presence of amine oxidase suppressor aminoguanidine by MTS assay. In kind it is functional, cell-based. The procedure, abridged: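 L3.6pl cells (500 cells/well) were pretreated 24 h with 250 μM aminoguanidine in PBS, then given Ant-44 (2 μM) with increasing compound for 72 h at 37°C. MTS growth was read, with EC50 relative to the Ant-44-only control.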

For data set [3], the system named is L3.6pl. The experiment in a line: Effect on polyamine level in human L3.6PL cells assessed as putrescine level per mg protein in supernatant at 2 uM measured after 72 hrs in presence of amine oxidase suppressor aminoguanidine by LCMS analysis (reference value: 977 +/- 522 pmol/mg). In kind it is functional.
The target of data set [4] is Large neutral amino acids transporter small subunit 1 (Homo sapiens) (UniProt Q01650). The experiment in a line: Inhibition of LAT1-mediated [3H]-leucine uptake in human L3.6PL cells at 2 to 7 uM preincubated for 24 hrs at 37 degree C followed by HBBS addition and compound washout and measured after 15 mins by scintillation counter method. In kind it is cell-based. The procedure, abridged: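 L3.6pl cells were preincubated with compound for 24 h at 37°C, then washed and placed in HBSS. ³H-leucine uptake was measured over 15 min at 37°C. Unbound label was removed with three cold buffer washes, and counts were normalized to μg protein.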
Large neutral amino acids transporter small subunit 1 (Homo sapiens), sequence (Q01650 whole entry): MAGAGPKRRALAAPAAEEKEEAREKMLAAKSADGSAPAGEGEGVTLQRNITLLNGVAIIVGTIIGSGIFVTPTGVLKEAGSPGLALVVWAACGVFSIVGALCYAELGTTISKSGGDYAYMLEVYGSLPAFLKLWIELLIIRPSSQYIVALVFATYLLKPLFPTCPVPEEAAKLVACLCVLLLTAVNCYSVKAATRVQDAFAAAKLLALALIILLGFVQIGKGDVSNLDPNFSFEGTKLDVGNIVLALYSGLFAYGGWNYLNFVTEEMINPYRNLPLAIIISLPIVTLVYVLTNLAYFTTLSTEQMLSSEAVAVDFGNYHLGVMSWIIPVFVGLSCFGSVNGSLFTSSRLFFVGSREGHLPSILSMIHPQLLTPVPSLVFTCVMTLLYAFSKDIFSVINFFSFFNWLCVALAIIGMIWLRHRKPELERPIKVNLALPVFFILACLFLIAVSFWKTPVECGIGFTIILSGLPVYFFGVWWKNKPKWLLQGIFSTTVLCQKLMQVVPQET

For data set [5] the target is unchanged. The experiment in a line: Induction of LAT1-mediated polyamine efflux in aminoguanidine pretreated human L3.6PL cells assessed as reduction in cell viability at 5 uM measured after 72 hrs in presence of spermidine by MTS assay. The format is cell-based. Put shortly:
(§1)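 L3.6pl cells pre-incubated 24 h with 250 μM aminoguanidine. Then given increasing compound plus putrescine, spermidine or spermine, each fixed at 1 or 5 μM, for 72 h at 37°C. Growth by MTS relative to untreated control.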

Data set [6] deals with L3.6pl. Briefly: Cytotoxicity against human L3.6PL cells assessed as reduction in cell viability measured after 72 hrs by MTS assay. The format is cell-based. Put shortly:
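L3.6pl cells, 500 cells/well in RPMI 1640 with 10% FBS and 250 μM aminoguanidine, plated overnight. Compound in PBS added, then 72 h at 37°C. MTS absorbance at 490 nm. IC50 is the dose giving 50% relative growth versus untreated control. Run twice in triplicate.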

The test system of a further data set is CHO-K1. Briefly: Cytotoxicity against CHOK1 cells assessed as effect on cell growth up to 6 uM measured after 48 hrs by MTS assay. In kind it is cell-based, Cricetulus griseus. To be noted: chinese hamster, cho-k1, 48 h.
Data set [7] concerns the target Large neutral amino acids transporter small subunit 1 (Homo sapiens) (UniProt Q01650). Briefly: Inhibition of LAT1-mediated amino acid transport in human L3.6PL cells assessed as reduction in intracellular methionine level by measuring methionine level per mg protein in cell lysate at 5 uM measured after 72 hrs by LCMS analysis (reference value: 167 +/- 67 pmol/mg). In kind it is cell-based. Put shortly: (§2)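 L3.6pl cells (50,000 cells/mL, 10 mL, 1 mM aminoguanidine) were seeded in poly-lysine-treated 9 cm dishes and incubated overnight at 37°C. They were then dosed with compound at 2, 5 or 7 μM from PBS stocks (2, 5, 7 mM) and incubated 72 h. Runs were done in triplicate, with amino acid levels per mg protein.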

For data set [8], the system named is L3.6pl. The experiment in a line: Effect on polyamine level in human L3.6PL cells assessed as ornithine level per mg protein in supernatant at 5 uM measured after 72 hrs in presence of amine oxidase suppressor aminoguanidine by LCMS analysis (reference value: 10588 +/- 3212 pmol/mg). The format is functional.
Data set [9] concerns L3.6pl. Briefly: Effect on polyamine level in human L3.6PL cells assessed as intracellular putrescine level at 7 uM measured after 72 hrs in presence of amine oxidase suppressor aminoguanidine by LCMS analysis relative to control. In kind it is functional. The following applies: in the assay text read “by N-dansylation and HPLC analysis” for “by LCMS analysis”. The procedure, abridged: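 L3.6pl cells, 50,000 cells/mL in 10 mL per Petri dish with 1 mM aminoguanidine, plated overnight. Dosed with compound at 2, 5 or 7 μM from PBS stocks, then 72 h at 37°C. Intracellular polyamines measured by N-dansylation and HPLC, in duplicate, as nmol/mg protein against a parallel untreated control.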

In data set [10] the target is Large neutral amino acids transporter small subunit 1 (Homo sapiens) (UniProt Q01650). The experiment in a line: Induction of LAT1-mediated polyamine efflux in aminoguanidine pretreated human L3.6PL cells assessed as reduction in cell viability at 5 uM measured after 72 hrs in presence of spermine by MTS assay. In kind it is cell-based. Put shortly:
as §1

Data set [11] has the same target. Briefly: Inhibition of LAT1-mediated amino acid transport in human L3.6PL cells assessed as reduction in intracellular methionine level by measuring methionine level per mg protein in cell lysate at 2 uM measured after 72 hrs by LCMS analysis (reference value: 167 +/- 67 pmol/mg). In kind it is cell-based. The procedure, abridged:
as §2

The test system of data set [12] is L3.6pl. The experiment in a line: Effect on polyamine level in human L3.6PL cells assessed as agmatine level per mg protein in supernatant at 5 uM measured after 72 hrs in presence of amine oxidase suppressor aminoguanidine by LCMS analysis (reference value: 101 pmol/mg). In kind it is functional.
In data set [13] the target is Large neutral amino acids transporter small subunit 1 (Homo sapiens) (UniProt Q01650). The experiment in a line: Inhibition of LAT1-mediated amino acid transport in human L3.6PL cells assessed as reduction in intracellular leucine level by measuring leucine level per mg protein in cell lysate at 7 uM measured after 72 hrs by LCMS analysis (reference value: 232 +/- 10 pmol/mg). The format is cell-based. Put shortly:
as §2

For data set [14] the target is unchanged. The experiment in a line: Inhibition of LAT1-mediated amino acid transport in human L3.6PL cells assessed as reduction in intracellular leucine level measured after 72 hrs by LCMS analysis. The format is cell-based. The procedure, abridged: as §2
Data set [15] has as its system L3.6pl. The experiment in a line: Effect on polyamine level in human L3.6PL cells assessed as glutamic acid level per mg protein in supernatant at 2 uM measured after 72 hrs in presence of amine oxidase suppressor aminoguanidine by LCMS analysis (reference value: 23412 +/- 3983 pmol/mg).
The subject of data set [16] is CHO-MG. Briefly: Induction of polyamine efflux in aminoguanidine pretreated CHO-MG cells assessed as reduction in cell viability measured after 72 hrs in presence of spermidine by MTS assay. The format is ADME, cell-based, Cricetulus griseus. The following applies: chinese hamster.
For data set [17], the system named is L3.6pl. Briefly: Effect on polyamine level in human L3.6PL cells assessed as glutamic acid level per mg protein in supernatant at 5 uM measured after 72 hrs in presence of amine oxidase suppressor aminoguanidine by LCMS analysis (reference value: 23412 +/- 3983 pmol/mg).
In data set [18] the target is Large neutral amino acids transporter small subunit 1 (Homo sapiens) (UniProt Q01650). The experiment in a line: Induction of LAT1-mediated polyamine efflux in aminoguanidine pretreated human L3.6PL cells assessed as reduction in cell viability at 5 uM measured after 72 hrs in presence of putrescine by MTS assay. The format is cell-based. The procedure, abridged: as §1

The subject of data set [19] is L3.6pl. The experiment in a line: Effect on polyamine level in human L3.6PL cells assessed as acetyl spermidine level per mg protein in supernatant at 5 uM measured after 72 hrs in presence of amine oxidase suppressor aminoguanidine by LCMS analysis (reference value: 1936 +/- 1365 pmol/mg). In kind it is functional.
Data set [20] relates to L3.6pl. The experiment in a line: Effect on polyamine level in human L3.6PL cells assessed as acetyl spermine level per mg protein in supernatant at 2 uM measured after 72 hrs in presence of amine oxidase suppressor aminoguanidine by LCMS analysis (reference value: 77 +/- 43 pmol/mg). The format is functional.

Active and inactive are the calls of the source. No cut-off for these calls is given here.

Experimental findings from ChEMBL document CHEMBL4613249, “Serendipitous Discovery of Leucine and Methionine Depletion Agents during the Search for Polyamine Transport Inhibitors” (J Med Chem, 2020) are described below.

For the compound `CC(C)CCN1CCN([C@@H](CNCc2ccccc2)CC2CCCCC2)C[C@@H]1CC(C)C`, the Activity entry in the data set with CHO-MG [1] is “Active”; in the data set with L3.6pl [3], 938 pmol/mg; in the data set on CHO-K1 it was “Non-Toxic”; in data set [7] it was 41 pmol/mg; in the data set on L3.6pl [8] it was 15951 pmol/mg; in the data set on L3.6pl [9], 83%. The Activity in data set [11] is 226 pmol/mg; with L3.6pl [12] it was 485 pmol/mg; in data set [13] it was 77 pmol/mg; in the data set with L3.6pl [15], 20231 pmol/mg; in the data set with CHO-MG [16] it was “Active”; in the data set with L3.6pl [17] it was 34033 pmol/mg. Further, the Activity in the data set on L3.6pl [19] is 1706 pmol/mg; in the data set with L3.6pl [20], 49 pmol/mg. For the same compound, the EC50 with L3.6pl [2] was 0.29 µM. Besides, the inhibition entry in data set [4] was “inactive”. The result in [5], in data set [10] and in data set [18] was Active. The IC50 in the data set on L3.6pl [6] worked out at 5.9 µM. In addition, the inhibition entry in data set [14] was “Dose-dependent effect”.

Usually EC50 stands for the concentration needed to bring the measured effect to its halfway point. What is called IC50 is the concentration that gives 50% inhibition.
